# Data as given in ChEMBL document CHEMBL3352222, “2-Hexylthio-β,γ-CH2-ATP is an effective and selective NTPDase2 inhibitor” (J Med Chem, 2014).
# Tested on: not listed separately
# Test: Stability assessed as human compound hydrolysis
# Conditions: read-out: Drug degradation
row,SMILES,metabolised
1,O=P(O)(O)OC[C@H]1O[C@@H](n2cnc3c(N(Cc4ccccc4)Cc4ccccc4)ncnc32)[C@H](O)[C@@H]1O,5%
2,CN(C)c1ncnc2c1ncn2[C@@H]1O[C@H](COP(=O)(O)O)[C@@H](O)[C@H]1O,2%
3,O=P(O)(O)OP(=O)(O)OP(=O)(O)OC[C@H]1O[C@@H](n2cnc3c(N(Cc4ccccc4)Cc4ccccc4)ncnc32)[C@H](O)[C@@H]1O,13%
4,CCN(CC)c1ncnc2c1ncn2[C@@H]1O[C@H](COP(=O)(O)OP(=O)(O)OP(=O)(O)O)[C@@H](O)[C@H]1O,20%

# Biological target: T1, NTPDase3 (ectonucleoside triphosphate diphosphohydrolase 3) (Homo sapiens, UniProt O75355)
# T1 sequence (O75355 whole entry): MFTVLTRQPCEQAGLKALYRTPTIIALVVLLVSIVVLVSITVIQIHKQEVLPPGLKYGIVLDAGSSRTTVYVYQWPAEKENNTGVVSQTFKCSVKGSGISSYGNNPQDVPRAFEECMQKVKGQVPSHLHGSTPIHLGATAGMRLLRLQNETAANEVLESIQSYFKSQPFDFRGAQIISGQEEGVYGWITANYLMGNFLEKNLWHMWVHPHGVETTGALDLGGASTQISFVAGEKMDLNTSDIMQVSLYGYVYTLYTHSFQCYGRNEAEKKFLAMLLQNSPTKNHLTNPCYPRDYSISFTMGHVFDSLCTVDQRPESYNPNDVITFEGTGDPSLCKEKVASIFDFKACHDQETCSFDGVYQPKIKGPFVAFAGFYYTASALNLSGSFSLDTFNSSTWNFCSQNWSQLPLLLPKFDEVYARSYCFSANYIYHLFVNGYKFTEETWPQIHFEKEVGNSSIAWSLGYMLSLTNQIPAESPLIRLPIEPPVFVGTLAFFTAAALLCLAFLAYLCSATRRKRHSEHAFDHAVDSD
# Test: Stability assessed as human NTPDase3-mediated compound hydrolysis
# Assay type: ADME
# Conditions: human NTPDase3 enzyme, read-out: Drug degradation
# In short: (§1)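 Each analogue offered as substrate to recombinant human NTPDase (COS-7 transfected cell protein extracts) at 37 °C, pH 7.4 Ca2+/Tris medium, 15 min; Pi released measured by malachite green at 630 nm; hydrolysis expressed relative to ATP set as 100%; mean ± SD of three independent experiments, each in duplicate.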
row,SMILES,metabolised
1,O=P(O)(O)OC[C@H]1O[C@@H](n2cnc3c(N(Cc4ccccc4)Cc4ccccc4)ncnc32)[C@H](O)[C@@H]1O,10%
2,CN(C)c1ncnc2c1ncn2[C@@H]1O[C@H](COP(=O)(O)O)[C@@H](O)[C@H]1O,4%
3,O=P(O)(O)OP(=O)(O)OP(=O)(O)OC[C@H]1O[C@@H](n2cnc3c(N(Cc4ccccc4)Cc4ccccc4)ncnc32)[C@H](O)[C@@H]1O,8%
4,CCCCCCSc1nc(N)c2ncn([C@@H]3O[C@H](COP(=O)(O)OP(=O)(O)CP(=O)(O)O)[C@@H](O)[C@H]3O)c2n1,0.8%
5,CCN(CC)c1ncnc2c1ncn2[C@@H]1O[C@H](COP(=O)(O)OP(=O)(O)OP(=O)(O)O)[C@@H](O)[C@H]1O,2%

# Biological target: T2, Ectonucleoside triphosphate diphosphohydrolase 2 (Homo sapiens, UniProt Q9Y5L3)
# T2 sequence (Q9Y5L3 whole entry): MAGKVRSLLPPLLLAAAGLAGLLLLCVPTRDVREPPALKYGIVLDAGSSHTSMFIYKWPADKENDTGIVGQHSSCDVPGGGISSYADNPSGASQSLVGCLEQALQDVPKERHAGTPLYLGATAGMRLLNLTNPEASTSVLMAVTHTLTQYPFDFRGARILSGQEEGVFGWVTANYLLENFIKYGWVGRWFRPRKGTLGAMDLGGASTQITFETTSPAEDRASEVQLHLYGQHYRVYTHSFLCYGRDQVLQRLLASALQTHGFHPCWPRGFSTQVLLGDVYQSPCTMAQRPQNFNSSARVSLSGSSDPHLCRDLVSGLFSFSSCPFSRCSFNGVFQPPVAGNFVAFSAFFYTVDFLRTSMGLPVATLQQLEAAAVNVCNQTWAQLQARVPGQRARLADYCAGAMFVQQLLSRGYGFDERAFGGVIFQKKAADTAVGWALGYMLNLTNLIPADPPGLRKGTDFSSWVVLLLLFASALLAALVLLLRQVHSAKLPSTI
# Test: Inhibition of recombinant human NTPDase2 transfected in COS-7 cells using ATP substrate
# Assay type: cell-based
# Conditions: not given
SMILES,IC50,Ki
CCCCCCSc1nc(N)c2ncn([C@@H]3O[C@H](COP(=O)(O)OP(=O)(O)CP(=O)(O)O)[C@@H](O)[C@H]3O)c2n1,40 µM,21 µM

# Biological target: T3, Ectonucleotide pyrophosphatase/phosphodiesterase family member 1 (Homo sapiens) (UniProt P22413)
# T3 sequence (whole entry): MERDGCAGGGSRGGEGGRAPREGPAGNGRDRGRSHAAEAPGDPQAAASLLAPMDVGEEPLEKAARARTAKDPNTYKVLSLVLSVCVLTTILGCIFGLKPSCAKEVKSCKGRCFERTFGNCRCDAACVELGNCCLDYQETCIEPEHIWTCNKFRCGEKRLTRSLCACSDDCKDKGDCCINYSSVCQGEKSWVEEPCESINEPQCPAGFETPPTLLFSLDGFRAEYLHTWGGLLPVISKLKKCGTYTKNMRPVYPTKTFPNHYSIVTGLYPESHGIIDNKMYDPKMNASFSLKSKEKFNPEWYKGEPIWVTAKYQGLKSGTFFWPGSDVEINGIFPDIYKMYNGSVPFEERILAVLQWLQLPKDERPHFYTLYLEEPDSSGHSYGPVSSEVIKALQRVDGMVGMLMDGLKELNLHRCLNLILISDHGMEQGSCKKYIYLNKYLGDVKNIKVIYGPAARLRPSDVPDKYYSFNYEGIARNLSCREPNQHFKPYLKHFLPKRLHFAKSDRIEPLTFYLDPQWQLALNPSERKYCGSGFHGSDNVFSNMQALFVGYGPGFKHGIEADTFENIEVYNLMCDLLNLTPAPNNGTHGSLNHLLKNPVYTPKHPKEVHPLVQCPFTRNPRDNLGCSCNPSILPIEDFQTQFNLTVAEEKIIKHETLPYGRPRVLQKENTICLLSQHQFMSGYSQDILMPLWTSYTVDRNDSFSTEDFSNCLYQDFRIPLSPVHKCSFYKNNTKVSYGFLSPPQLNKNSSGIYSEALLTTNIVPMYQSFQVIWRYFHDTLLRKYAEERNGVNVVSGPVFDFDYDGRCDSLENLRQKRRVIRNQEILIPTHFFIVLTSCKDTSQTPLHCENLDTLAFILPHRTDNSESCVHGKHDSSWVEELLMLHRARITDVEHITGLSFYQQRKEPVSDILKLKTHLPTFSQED
# Test: Inhibition of human NPP1 using pNP-TMP substrate relative to control
# Conditions: concentration not given here
# In short: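 Extract of COS-7 cells transfected with human NPP1, preincubated 3 min at 37 °C in 1 mM CaCl2, 140 mM NaCl, 5 mM KCl, 50 mM Tris pH 8.5; started with 100 μM pNP-TMP, compound 100 μM; p-nitrophenol read at 410 nm after 15 min; activity without compound = 100%; mean ± SD, three experiments in triplicate.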
row,SMILES,inhibition
1,CCCCCCSc1nc(N)c2ncn([C@@H]3O[C@H](COP(=O)(O)OP(=O)(O)CP(=O)(O)O)[C@@H](O)[C@H]3O)c2n1,> 50%

# Biological target: 5'-nucleotidase (Homo sapiens) (UniProt P21589)
# Test: Inhibition of AMPase activity of human ecto-5'-nucleotidase using AMP substrate relative to control
# Conditions: concentration not given here
# In short: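 Human ecto-5′-nucleotidase in protein extracts of transfected COS-7 cells; 3 min preincubation at 37 °C in 5 mM CaCl2/80 mM Tris pH 7.4 (or Tris-Ringer); started with 100 μM AMP, compound also 100 μM; stopped after 15 min with malachite green, Pi read at 630 nm; activity without compound set as 100%; mean ± SD, three experiments in triplicate.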
# Chain of 5'-nucleotidase (Homo sapiens) (P21589 whole entry): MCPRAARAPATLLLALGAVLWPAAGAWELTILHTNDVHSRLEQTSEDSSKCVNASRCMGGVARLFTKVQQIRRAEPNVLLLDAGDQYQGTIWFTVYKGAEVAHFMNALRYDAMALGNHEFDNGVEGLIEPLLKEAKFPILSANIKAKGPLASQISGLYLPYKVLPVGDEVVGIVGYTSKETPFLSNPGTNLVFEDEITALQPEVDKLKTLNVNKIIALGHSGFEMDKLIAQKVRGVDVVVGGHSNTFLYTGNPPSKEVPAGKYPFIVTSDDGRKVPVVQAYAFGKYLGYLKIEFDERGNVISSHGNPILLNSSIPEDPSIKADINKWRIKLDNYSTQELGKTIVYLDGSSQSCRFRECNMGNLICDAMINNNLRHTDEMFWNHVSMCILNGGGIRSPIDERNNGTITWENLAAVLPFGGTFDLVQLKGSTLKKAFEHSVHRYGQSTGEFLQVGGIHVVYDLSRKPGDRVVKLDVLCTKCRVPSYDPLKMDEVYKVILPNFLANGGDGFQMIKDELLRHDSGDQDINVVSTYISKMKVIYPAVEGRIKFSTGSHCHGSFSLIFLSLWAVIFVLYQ
row,SMILES,inhibition
1,CCCCCCSc1nc(N)c2ncn([C@@H]3O[C@H](COP(=O)(O)OP(=O)(O)CP(=O)(O)O)[C@@H](O)[C@H]3O)c2n1,10%

# Biological target: T4, NTPDase1 (ectonucleoside triphosphate diphosphohydrolase 1) (Homo sapiens, UniProt P49961)
# T4 sequence (P49961 whole entry): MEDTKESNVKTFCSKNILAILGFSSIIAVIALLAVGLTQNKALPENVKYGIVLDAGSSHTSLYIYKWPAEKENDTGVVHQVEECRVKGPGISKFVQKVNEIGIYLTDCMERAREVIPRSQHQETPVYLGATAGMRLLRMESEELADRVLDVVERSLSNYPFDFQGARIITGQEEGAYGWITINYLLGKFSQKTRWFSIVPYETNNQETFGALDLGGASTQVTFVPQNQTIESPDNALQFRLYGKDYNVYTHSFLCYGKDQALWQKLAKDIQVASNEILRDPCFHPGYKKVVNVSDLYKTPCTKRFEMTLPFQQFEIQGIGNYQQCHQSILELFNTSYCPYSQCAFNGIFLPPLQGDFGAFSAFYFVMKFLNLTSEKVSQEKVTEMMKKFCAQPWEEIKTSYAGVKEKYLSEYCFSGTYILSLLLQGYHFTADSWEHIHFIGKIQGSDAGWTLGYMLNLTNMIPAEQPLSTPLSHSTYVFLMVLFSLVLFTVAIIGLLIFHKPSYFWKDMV
# Test: Stability assessed as human NTPDase1-mediated compound hydrolysis
# Assay type: ADME
# Conditions: human NTPDase1 enzyme, read-out: Drug degradation
# In short: as §1
row,SMILES,metabolised
1,CNc1ncnc2c1ncn2[C@@H]1O[C@H](COP(=O)(O)OP(=O)(O)OP(=O)(O)O)[C@@H](O)[C@H]1O,87%
2,O=P(O)(O)OC[C@H]1O[C@@H](n2cnc3c(N(Cc4ccccc4)Cc4ccccc4)ncnc32)[C@H](O)[C@@H]1O,6%
3,CN(C)c1ncnc2c1ncn2[C@@H]1O[C@H](COP(=O)(O)OP(=O)(O)OP(=O)(O)O)[C@@H](O)[C@H]1O,74%
4,CN(C)c1ncnc2c1ncn2[C@@H]1O[C@H](COP(=O)(O)O)[C@@H](O)[C@H]1O,0%
5,O=P(O)(O)OP(=O)(O)OP(=O)(O)OC[C@H]1O[C@@H](n2cnc3c(N(Cc4ccccc4)Cc4ccccc4)ncnc32)[C@H](O)[C@@H]1O,14%
6,CCCCCCSc1nc(N)c2nnn([C@@H]3O[C@H](COP(=O)(O)OP(=O)(O)OP(=O)(O)O)[C@@H](O)[C@H]3O)c2n1,44%
7,CCCCCCSc1nc(N)c2ncn([C@@H]3O[C@H](COP(=O)(O)OP(=O)(O)CP(=O)(O)O)[C@@H](O)[C@H]3O)c2n1,2.3%
8,Nc1ncnc2c1nnn2[C@@H]1O[C@H](COP(=O)(O)OP(=O)(O)OP(=O)(O)O)[C@@H](O)[C@H]1O,73%
9,CCN(CC)c1ncnc2c1ncn2[C@@H]1O[C@H](COP(=O)(O)OP(=O)(O)OP(=O)(O)O)[C@@H](O)[C@H]1O,22%

# Biological target: T5, NTPDase2 (ectonucleoside triphosphate diphosphohydrolase 2) (Homo sapiens, UniProt Q9Y5L3)
# T5 sequence (Q9Y5L3 whole entry): T2 sequence (Q9Y5L3 whole entry)
# Test: Stability assessed as human NTPDase2-mediated compound hydrolysis
# Assay type: ADME
# Conditions: human NTPDase2 enzyme, read-out: Drug degradation
# In short: as §1
row,SMILES,metabolised
1,CNc1ncnc2c1ncn2[C@@H]1O[C@H](COP(=O)(O)OP(=O)(O)OP(=O)(O)O)[C@@H](O)[C@H]1O,77%
2,O=P(O)(O)OC[C@H]1O[C@@H](n2cnc3c(N(Cc4ccccc4)Cc4ccccc4)ncnc32)[C@H](O)[C@@H]1O,3%
3,CN(C)c1ncnc2c1ncn2[C@@H]1O[C@H](COP(=O)(O)OP(=O)(O)OP(=O)(O)O)[C@@H](O)[C@H]1O,73%
4,CN(C)c1ncnc2c1ncn2[C@@H]1O[C@H](COP(=O)(O)O)[C@@H](O)[C@H]1O,0%
5,O=P(O)(O)OP(=O)(O)OP(=O)(O)OC[C@H]1O[C@@H](n2cnc3c(N(Cc4ccccc4)Cc4ccccc4)ncnc32)[C@H](O)[C@@H]1O,3%
6,CCCCCCSc1nc(N)c2nnn([C@@H]3O[C@H](COP(=O)(O)OP(=O)(O)OP(=O)(O)O)[C@@H](O)[C@H]3O)c2n1,11.5%
7,CCCCCCSc1nc(N)c2ncn([C@@H]3O[C@H](COP(=O)(O)OP(=O)(O)CP(=O)(O)O)[C@@H](O)[C@H]3O)c2n1,2.8%
8,Nc1ncnc2c1nnn2[C@@H]1O[C@H](COP(=O)(O)OP(=O)(O)OP(=O)(O)O)[C@@H](O)[C@H]1O,38.5%
9,CCN(CC)c1ncnc2c1ncn2[C@@H]1O[C@H](COP(=O)(O)OP(=O)(O)OP(=O)(O)O)[C@@H](O)[C@H]1O,0%

# Biological target: T6, Ectonucleoside triphosphate diphosphohydrolase 2 (Homo sapiens) (UniProt Q9Y5L3)
# T6 sequence (whole entry): T2 sequence (Q9Y5L3 whole entry)
# Test: Inhibition of recombinant human NTPDase2 transfected in COS-7 cells using ATP substrate at 100 uM relative to control
# Assay type: cell-based
# Conditions: not given
# In short: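 Extracts of COS-7 cells expressing human NTPDase2, preincubated 3 min at 37 °C in 5 mM CaCl2/80 mM Tris pH 7.4; ATP and compound both 100 μM; stopped at 15 min with malachite green, Pi at 630 nm; ATP alone set as 100%; mean ± SD of three experiments in triplicate.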
row,SMILES,inhibition
1,O=P(O)(O)OC[C@H]1O[C@@H](n2cnc3c(N(Cc4ccccc4)Cc4ccccc4)ncnc32)[C@H](O)[C@@H]1O,10%
2,O=P(O)(O)OP(=O)(O)OP(=O)(O)OC[C@H]1O[C@@H](n2cnc3c(N(Cc4ccccc4)Cc4ccccc4)ncnc32)[C@H](O)[C@@H]1O,0%
3,CCCCCCSc1nc(N)c2ncn([C@@H]3O[C@H](COP(=O)(O)OP(=O)(O)CP(=O)(O)O)[C@@H](O)[C@H]3O)c2n1,70%
4,CCN(CC)c1ncnc2c1ncn2[C@@H]1O[C@H](COP(=O)(O)OP(=O)(O)OP(=O)(O)O)[C@@H](O)[C@H]1O,42%
